In experiment [1] the target is T1, purified recombinant rat MGL (Rattus norvegicus, UniProt Q8R431).
T1 sequence (Q8R431 1-303): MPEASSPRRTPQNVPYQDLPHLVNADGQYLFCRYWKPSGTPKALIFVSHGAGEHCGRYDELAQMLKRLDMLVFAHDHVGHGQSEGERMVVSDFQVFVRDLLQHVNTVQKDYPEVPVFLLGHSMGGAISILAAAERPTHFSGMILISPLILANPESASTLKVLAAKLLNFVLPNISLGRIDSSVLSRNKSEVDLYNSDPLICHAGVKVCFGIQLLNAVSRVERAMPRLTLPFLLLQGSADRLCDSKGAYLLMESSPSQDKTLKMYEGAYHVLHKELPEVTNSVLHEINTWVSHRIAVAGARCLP
As to the kind of experiment: Inhibition of purified recombinant MGL. The format is biochemical.

The subject of experiment [2] is primary cultures of rat cortical neurons. As to the kind of experiment: 2-AG and PEA levels in primary cultures of rat cortical neurons. The format is cell-based.
The next experiment concerns the target T2, MGL Cys32 mutant (Rattus norvegicus, UniProt Q8R431, C32G).
T2 sequence (Q8R431 1-303 C32G): T1 sequence (Q8R431 1-303) with C32G
Briefly: Inhibition of MGL Cys32 mutant. To be noted: data not shown. The format is biochemical.

Another experiment addresses T3, rat ABHD6 (Rattus norvegicus, UniProt Q5XI64).
T3 sequence (Q5XI64 1-337): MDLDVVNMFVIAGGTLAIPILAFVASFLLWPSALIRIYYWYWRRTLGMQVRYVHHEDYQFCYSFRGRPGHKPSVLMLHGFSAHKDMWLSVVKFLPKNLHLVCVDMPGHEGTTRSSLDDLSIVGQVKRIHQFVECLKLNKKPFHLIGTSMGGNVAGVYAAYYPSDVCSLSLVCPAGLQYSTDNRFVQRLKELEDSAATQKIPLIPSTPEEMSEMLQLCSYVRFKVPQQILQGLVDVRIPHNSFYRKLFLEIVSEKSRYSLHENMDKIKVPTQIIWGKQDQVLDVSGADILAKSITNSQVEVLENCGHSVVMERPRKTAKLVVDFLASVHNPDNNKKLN
As to the kind of experiment: ABHD6 activity assay. The format is biochemical.

Another experiment addresses T4, MGL C201G mutant (Rattus norvegicus, UniProt Q8R431, C201G).
T4 sequence (Q8R431 1-303 C201G): T1 sequence (Q8R431 1-303) with C201G
Briefly: Inhibition of MGL C201G mutant in HeLa cell extracts. The format is biochemical.

Experiment [3] concerns the target T5, rat recombinant N-acylethanolamide acid amidase (Rattus norvegicus, UniProt Q5KTC7).
T5 sequence (Q5KTC7 131-362 limits assumed): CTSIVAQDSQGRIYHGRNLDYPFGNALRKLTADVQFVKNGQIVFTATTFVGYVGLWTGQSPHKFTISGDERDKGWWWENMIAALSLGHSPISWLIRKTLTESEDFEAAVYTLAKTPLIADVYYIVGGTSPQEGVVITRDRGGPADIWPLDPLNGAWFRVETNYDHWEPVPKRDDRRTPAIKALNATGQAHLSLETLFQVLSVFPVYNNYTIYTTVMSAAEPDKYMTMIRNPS
T5 sequence (Q5KTC7 34-130 limits assumed): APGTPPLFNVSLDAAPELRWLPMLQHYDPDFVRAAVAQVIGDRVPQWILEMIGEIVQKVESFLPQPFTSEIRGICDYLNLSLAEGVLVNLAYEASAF
Briefly: NAAA activity assay. Format: biochemical. To be noted: in vitro, Table S1. The gist of the method: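 Rat NAAA (Flag-tagged) from stably transfected HEK293 cells (G418 0.3 mg/ml), prepared by sonication, differential centrifugation, freeze-thaw and 105,000 × g supernatant. 50 μM heptadecenoylethanolamide incubated with 10 μg protein in 50 mM sodium phosphate pH 5.0, 0.1% Triton X-100, 3 mM DTT, 30 min at 37°C. Stopped with cold methanol containing heptadecanoic acid; product (m/z 267) measured by LC/MS SIM.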

Experiment [4] concerns the target T6, non-purified HeLa MGL (wild-type) (Rattus norvegicus, UniProt Q8R431).
T6 sequence (Q8R431 1-303): T1 sequence (Q8R431 1-303)
As to the kind of experiment: Inhibition of non-purified MGL. The format is biochemical.

In experiment [5] the test system is rat brain diacylglycerol lipase. As to the kind of experiment: DGL activity in rat brain homogenates. Format: biochemical. To be noted: in vitro, Table S1.
The next experiment deals with T7, rat brain FAAH (Rattus norvegicus, UniProt P97612).
T7 sequence (P97612 1-579): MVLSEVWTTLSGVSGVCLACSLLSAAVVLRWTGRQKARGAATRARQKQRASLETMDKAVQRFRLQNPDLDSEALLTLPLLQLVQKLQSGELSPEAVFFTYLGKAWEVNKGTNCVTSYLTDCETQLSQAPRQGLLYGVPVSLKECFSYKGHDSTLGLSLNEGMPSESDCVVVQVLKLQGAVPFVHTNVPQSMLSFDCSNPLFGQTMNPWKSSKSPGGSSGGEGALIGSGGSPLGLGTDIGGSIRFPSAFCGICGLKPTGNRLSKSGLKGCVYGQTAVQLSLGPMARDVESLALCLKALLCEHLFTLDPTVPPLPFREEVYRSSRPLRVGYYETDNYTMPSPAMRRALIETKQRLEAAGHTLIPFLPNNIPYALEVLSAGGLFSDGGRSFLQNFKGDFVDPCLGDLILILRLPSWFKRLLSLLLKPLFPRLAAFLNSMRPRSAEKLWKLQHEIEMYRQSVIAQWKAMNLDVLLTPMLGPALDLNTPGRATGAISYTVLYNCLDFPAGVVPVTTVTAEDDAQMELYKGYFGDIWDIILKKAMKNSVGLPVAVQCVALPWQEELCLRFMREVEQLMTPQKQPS
As to the kind of experiment: FAAH activity in rat brain homogenates. To be noted: in vitro, Table S1. The format is biochemical.

The target in the next experiment is T8, rat ABHD12 (Rattus norvegicus, UniProt Q6AYT7).
T8 sequence (Q6AYT7 1-398): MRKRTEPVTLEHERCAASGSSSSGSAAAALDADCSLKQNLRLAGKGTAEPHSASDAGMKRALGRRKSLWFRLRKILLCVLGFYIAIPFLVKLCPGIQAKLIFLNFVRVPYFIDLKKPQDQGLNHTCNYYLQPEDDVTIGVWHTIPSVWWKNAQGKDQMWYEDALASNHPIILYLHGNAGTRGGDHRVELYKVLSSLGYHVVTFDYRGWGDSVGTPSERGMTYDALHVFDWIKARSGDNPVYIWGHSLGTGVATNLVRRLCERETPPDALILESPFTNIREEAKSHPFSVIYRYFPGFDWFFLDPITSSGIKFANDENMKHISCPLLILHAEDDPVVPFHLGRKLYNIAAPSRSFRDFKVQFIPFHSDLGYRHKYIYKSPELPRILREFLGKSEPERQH
Briefly: ABHD12 activity assay. To be noted: in vitro. Format: biochemical. An outline of the steps: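 Rat full-length ABHD12 (V5-tagged) transiently expressed in HeLa cells, harvested at 48 h, and homogenised in 50 mM Tris-Cl pH 8.0 with 0.32 M sucrose. Modified MGL assay run at pH 7.5 with 3 μg protein per reaction for 30 min at 37°C. Samples extracted; product (m/z 281) quantified by negative-ion ESI LC/MS in SIM mode against heptadecanoic acid standard.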

The next experiment deals with T9, non-purified HeLa MGL (Rattus norvegicus, UniProt Q8R431).
T9 sequence (Q8R431 1-303): T1 sequence (Q8R431 1-303)
Briefly: Michaelis-Menten kinetic analysis of the MGL reaction. The format is biochemical. The settings on record: for Vmax of MGL in presence of inhibitor: vehicle 200±20; for Mechanism of MGL inhibition: from rapid dilution and kinetic experiments.

The next experiment concerns the target purified MGL (Rattus norvegicus, UniProt Q8R431). The format is biochemical.
A further experiment has as its target T10, MGL C208G mutant (Rattus norvegicus, UniProt Q8R431, C208G).
T10 sequence (Q8R431 1-303 C208G): T1 sequence (Q8R431 1-303) with C208G
As to the kind of experiment: Inhibition of MGL C208G mutant in HeLa cell extracts. The format is biochemical.

Where [6] appears, read: IC50, inhibition of non-purified MGL, cell lysates of MGL-transfected HeLa cells.
Where [7] appears, read: IC50, wild-type MGL in HeLa cell extracts, wt control of the mutational analysis.

Positions count from the first letter of the chain named. Read-outs that look alike come from different tables or passages of the source.

As to `CC1=C(O)C(=O)C=C2C1=CC=C1[C@@]2(C)CC[C@@]2(C)[C@@H]3C[C@](C)(C(=O)O)CC[C@]3(C)CC[C@]12C` [Celastrol], the IC50 in experiment [1] is 1.6 ± 0.4 µM.

Regarding `Cc1c(O)c(O)cc2c1CC=C1[C@@]2(C)CC[C@@]2(C)[C@@H]3C[C@](C)(C(=O)O)CC[C@]3(C)CC[C@]12C` [Dihydrocelastrol], the IC50 in experiment [1] was found to be 15 ± 4 µM.

As to `CC(=O)Oc1cc2c(c(C)c1OC(C)=O)CC=C1[C@@]2(C)CC[C@@]2(C)C3C[C@](C)(C(=O)O)CC[C@]3(C)CC[C@]12C` (some centres unmarked) [Dihydrocelastryl Diacetate], the IC50 in [1] (read-out: IC50, inhibition of purified recombinant MGL) is 15 ± 3 µM.

For `CCCCC/C=C\C/C=C\C/C=C\C/C=C\CCCCN1C(=O)C=CC1=O` [N-arachidonylmaleimide, reference compound], in [2], the “Effect on 2-AG levels” value is “increased” and the “Effect on PEA levels” value is “increased”.

With `COC(=O)[C@]1(C)CC[C@]2(C)CC[C@]3(C)C4=CC=C5C(=CC(=O)C(O)=C5C)[C@]4(C)CC[C@@]3(C)[C@@H]2C1` [Pristimerin], on MGL Cys32 mutant, the “Effect of Cys32 mutation on activity of inhibitor” value is “did not influence the activity”. Also, the IC50 against rat ABHD6 came out at 0.098 ± 0.008 µM; in experiment [4] (setting [6]) it was 398 ± 68 nM; in [4] (setting [7]) it was 350 ± 37 nM; on MGL C208G mutant, 1180 ± 174 nM. Besides, the “Effect of Cys201 mutation on inhibitory potency” value on MGL C201G mutant (C201G vs wt, HeLa cell extracts) is “without affecting the potency”. Also, in experiment [3], the “Effect on N-acylethanolamide acid amidase activity” value was “no significant effect”. Besides, in experiment [2] (1 μM, 30 min), the “Effect on PEA levels” value is recorded as “not accompanied by any significant changes”. Besides, the “Cellular 2-AG concentrations” value in [2] (1 μM, 30 min, over vehicle-treated neurons) was 1.6±0.1 fold change. Also, the “Effect on diacylglycerol lipase activity” value in experiment [5] is “no significant effect”. The “Effect on FAAH activity” value at rat brain FAAH was “no significant effect”. In addition, the “Effect on ABHD12 activity” value on rat ABHD12 is listed as “did not affect the activity”. Further, the results for the “Vmax of MGL in presence of inhibitor” value on non-purified HeLa MGL (100 nM inhibitor), on non-purified HeLa MGL (300 nM inhibitor) and at non-purified HeLa MGL (500 nM inhibitor) were 174 ± 7 pmol/min/µg, 104 ± 7 pmol/min/µg and 51 ± 18 pmol/min/µg, respectively. Also, on non-purified HeLa MGL, the “Mechanism of MGL inhibition” value is “rapid, reversible and non-competitive”. Further, the “Time-course of MGL inhibition” value at purified MGL is recorded as “almost immediate blockade of MGL activity”.

Turning to `COC(=O)[C@]1(C)CC[C@]2(C)CC[C@]3(C)C4=CCc5c(cc(O)c(O)c5C)[C@]4(C)CC[C@@]3(C)[C@@H]2C1` [Pristimerol], the IC50 in experiment [1] turned out to be 4 ± 0.5 µM.

Take `CC(C)=CCC[C@@H](C)[C@@H]1CC[C@]2(C)C3=C(CC[C@@]12C)[C@@]1(C)CC[C@H](O)C(C)(C)[C@@H]1CC3` [euphol]: the “Effect of Cys32 mutation on activity of inhibitor” value at MGL Cys32 mutant was “did not influence the activity”. The IC50 at rat ABHD6 came out at 9 ± 1 µM; against MGL C201G mutant, 2600 ± 200 nM; in [4] (setting [6]), 882 ± 78 nM; in experiment [4] (setting [7]) it was 513 ± 9 nM. In [2] (10 μM, 30 min, data not shown), the “Effect on PEA levels” value is listed as “small, non-significant change”. In experiment [2] (10 μM, 30 min, over vehicle-treated neurons), the “Cellular 2-AG levels” value was 1.2±0.2 fold change. The “Mechanism of MGL inhibition” value on non-purified HeLa MGL was “reversible and non-competitive”. For the same molecule, the “Effect of Cys208 replacement on concentration-response curve” value on MGL C208G mutant (C208G vs wt, HeLa cell extracts) is on record as “no effect”.

These data come from PMC3034734 (Chemistry & biology, 2009).
